What was measured:
[1] = system: primary cultured cortical neurons; experiment: CCK-8 assay on neuronal cultures; type: cell-based, mouse; conditions: CCK-8, neuronal cultures treated with different dilutions of the probes for 24 h
[2] = system: MHC-I molecules in ischemic brain; experiment: In vivo and ex vivo NIRF imaging in photothrombotic stroke mice; parameters: species or system mouse
How it was run: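 Photothrombotic stroke in male C57BL/6 mice (6 weeks old), with brains illuminated 15 min and lesions confirmed by T2 MRI at 24 h. Cy5.5-labelled probe or scrambled control probe given i.v. via tail vein (10 nM, 200 μL PBS pH 7.4). Serial brain NIRF imaging 1–24 h (ex 675 nm, em 695 nm long pass). TBR taken as ischemic/contralateral hemisphere. Brain, heart, spleen, liver, kidney and lung then imaged ex vivo; n=6, mean±SEM.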

K(Cy5.5)ALYNFATM [Cy5.5-H2BP]
cytotoxicity to neurons [1]: low cytotoxicity | ex vivo NIRF signal intensity in the kidney ([2]; 24 h after injection of the probe, suggests excretion mainly via the kidney): high signal intensity | target background ratio (TBR), ischemic/contralateral hemisphere ([2]; 24 h after probe administration, compared with Cy5.5-H2CP probe, n=6 per group): significantly enhanced | TBR values in brain versus other organs ([2]; ex vivo NIRF images, brain, heart, liver, spleen, lung, kidney, n=6): significantly higher in the brain than in other organs | time of peak NIRF signal intensity post-injection ([2]; photothrombosis model mice, tail vein injection, 10 nM, 200 μL in PBS pH 7.4): approximately 8 h

Source: article PMC5562219 (Theranostics, 2017)
